Screening results as filed in PubChem.
PREPL inhibitor: human PREPL enzyme inhibition. recombinant PREPL, fluorescence polarization activity-based probe. inhibition, % at 5.96 µM. actives 0.68% (n = 320,000). AID 2751; in the data active = inhibition above about 43%
E coli Lon inh: inhibitors of E. coli Lon protease; P0A9M0; purified E. coli Lon protease, fluorescence polarization; inhibition, % at 7.94 µM; actives 0.42% (n = 360,000); in the data active = inhibition above about 13%, passing the limit was not always enough
SKN-1 block: inhibitors of C. elegans SKN-1; C. elegans VP596 Pgst-4::GFP/RFP ratio, acrylamide-induced, 24 h; AID 624304; actives 0.49% (n = 360,000); inhibition, % at 21.8 µM;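 active = interference check ratio from 0.5 to 1.5 plus GFP to RFP signal ratio inhibition reaching or exceeding a fixed threshold, cut at about 30% in these data, passing the limit was not always enough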
Tb MetRS inh: Trypanosoma brucei MetRS inhibition | purified T. brucei MetRS, ATP depletion, Kinase-Glo luminescence | actives 0.4% (n = 360,000) | AID 624268 | inhibition, % at 11.9 µM;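 active = inhibition above a per-plate cutoff of the control wells' mean inhibition plus 3 SD, cut at about 5.5% in these data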
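System: purified T. brucei MetRS enzyme / Detection: Kinase-Glo luciferase luminescence reporting remaining unconsumed ATP / Medium: HEPES buffer with MgCl2, KCl, DTT, spermine, BSA, pyrophosphatase / Replication: singlicate, one well per compound / Evaluation: percent inhibition relative to median high and low control wells / Schedule: 2 h aminoacylation at 25 °C after 15 min preincubation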
iPSC survival up: enhancers of human iPSC single-cell survival. survival enhancement, % at 20 µM. AID 602274. hiPSC single-cell survival, ATPlite luminescence; 100% = ROCK inhibitor wells, 0% = DMSO. actives 0.044% (n = 360,000); in the data active = survival enhancement above about 18%;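 note: cells exposed to compounds for 16 hours before the ATP read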
MT1-MMP act inh: MT1-MMP (human) activation inhibition | P50281 | actives 0.061% (n = 360,000) | GFP/RFP ratio change, % at 20 µM | AID 651647 | HT1080 RFP-PRO-GFP cells, GFP/RFP ratio fluorescence, overnight; percent of plate control window, DMSO zero;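 active = GFP/RFP ratio change of at least 30% with cell ATP level not reduced by more than half and red fluorescence within 50% of control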
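Assay system: HT1080 cells carrying an RFP-PRO-GFP reporter | Dosing: Single dose of 20 µM compound, 1% DMSO final | Incubation: Cells overnight before dosing, compound overnight, 37 °C, 5% CO2 | Evaluation: GFP/RFP fluorescence ratio | Control set: DMSO and RFP-L50D-GFP cell wells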
Hits are given with their value; - = inactive; . = no result shown. Hits are enriched below; roughly 1.8% of the tested compounds scored in any of these assays.

SMILES	PREPL inhibitor	E coli Lon inh	SKN-1 block	Tb MetRS inh	iPSC survival up	MT1-MMP act inh
O=C1/C(=C\c2ccc(C(F)(F)F)cc2)CSc2sccc21	-	-	36.5	-	-	-
Brc1ccc(CSc2ccc3nnc(-c4ccccn4)n3n2)cc1	45	-	-	-	-	-
CCOc1ccc(/C(O)=C2/C(=O)C(=O)N(c3ccccn3)C2c2ccc(Cl)cc2)c(C)c1 (centres undefined)	.	-	-	-	-	-
COc1ccc(N2C(=O)CC(S/C(N)=N/N=C(\C)c3cccs3)C2=O)cc1 (centres undefined)	-	-	-	-	-	-
CN(C)c1cccc(C(=O)NCc2ccccc2)c1	-	-	-	-	-	-
COc1cc(C2NC(=S)NC(C)=C2C(=O)OC(C)C)ccc1OC(C)C (centres undefined)	-	-	-	-	-	-
COc1cccc(NC(=O)CSCc2cc(=O)n3nc(C4CC4)sc3n2)c1	-	-	-	-	-	-
Clc1ncccc1-c1nnn(-c2ccccc2)n1	-	-	-	-	-	-
Cc1ccc(CSCC(=O)N2CCOCC2)cc1	-	-	44.3	-	-	-
Cc1ccc(CNC(=O)CCSCc2cccc(F)c2)cc1	-	-	-	-	-	-
COc1ccc2oc(=O)cc(CN3CCN(Cc4ccc(OC)c(OC)c4OC)CC3)c2c1	.	-	-	-	-	-
Cc1ccc(S/C=C\C(=O)c2ccccc2)cc1	-	-	42	-	-	-
Nc1cc(Cl)nc(N/N=C/c2c(O)ccc3ccccc23)n1	43	-	-	-	-	-
COc1ccc(-c2ccc(-c3noc(-c4ccco4)n3)c(OC)n2)cc1	-	-	-	-	-	-
OCCN(CCO)c1ccc(C(c2ccccc2Cl)c2ccc(N(CCO)CCO)cc2Cl)c(Cl)c1	-	-	36	-	-	-
COc1ccc2c(COC(=O)CNS(=O)(=O)c3ccc(C)c(C)c3)cc(=O)oc2c1	-	-	-	-	-	-
Clc1ccc(-c2nnc(-c3cccnc3)o2)cc1	-	-	40.5	-	-	-
Cc1cccc(NC(=O)NCCN2CCCCC2)c1	-	-	38.4	-	-	-
O=S(=O)(c1ccc(F)cc1)n1ccc(-c2cccc(OCc3c(F)cccc3Cl)c2)n1	-	-	42	-	-	-
O=C(Sc1ccc(Cl)cc1)c1ccccn1	-	-	55	-	-	-
c1ccc(-c2csc(N3CCN(c4ccccn4)CC3)n2)cc1	-	-	47.4	-	-	-
COc1ccc(-c2csc(Cc3nnc(N4CCOCC4)n3-c3ccccc3)n2)cc1	51	-	-	-	-	-
COc1ccc(N2C(=O)/C(=C/c3ccc([N+](=O)[O-])cc3)C=C2c2ccccc2)cc1	-	-	40	-	-	-
Cc1ccc2nc(NC(=O)c3ccco3)sc2c1	-	-	45	-	-	-
O=C(/C=C/c1ccc(Cl)cc1)Nc1ccc(CN2CCOCC2)cc1	-	-	63	-	-	-
SMILES	PREPL inhibitor	E coli Lon inh	SKN-1 block	Tb MetRS inh	iPSC survival up	MT1-MMP act inh
O=C(COc1ccccc1)Nc1nc(-c2ccncc2)cs1	-	-	-	-	34.3	-
c1ccc(-c2nnc(-c3ccco3)o2)cc1	-	-	-	-	-	-
COCc1[nH]nc2c1C(c1ccc(OC)cc1)C(C#N)=C(N)O2 (centres undefined)	-	-	-	-	-	-
O=CN1CCc2scc[n+]2-c2ccccc21	-	-	36	-	-	-
COc1ccc(Br)cc1CNc1ccc2[nH]c(=O)[nH]c2c1	-	-	-	-	-	-
Nc1nc2ccccc2cc1C(=O)NCc1ccc(-c2ccccc2)cc1	.	.	-	-	.	-
COCCN1C(=O)CSCC1(C)C(=O)Nc1ccc2c(c1)OCCO2 (centres undefined)	.	.	-	-	.	-
CCCOc1cc(C)c(S(=O)(=O)NCc2cccs2)cc1C	-	-	43.9	-	-	-
CCOc1cc(CNC2CCCC2)cc(Cl)c1OCc1ccc(F)cc1	-	-	75.1	-	-	-
Cc1ccc(C(=O)Nc2ccncc2)c(C)c1	-	-	-	-	-	-
CCOC(=O)c1ccc2ncc(C(=O)OCC)c(NCCN3CCOCC3)c2c1	-	-	-	-	-	-
COc1ccc(Nc2nc(C(=O)NCCCN3CCOCC3)cs2)cc1	-	-	33.3	-	-	-
NC(=O)C1CCN(c2oc(-c3ccccc3F)nc2S(=O)(=O)c2ccc(Cl)cc2)CC1	-	-	38	-	-	-
O=C(CN1C(=O)c2ccccc2C1=O)c1ccccc1	-	-	-	-	-	-
CCCCOc1ccc(N2C(=O)CC(NCc3ccncc3)C2=O)cc1 (centres undefined)	-	-	-	-	-	-
Clc1ccc(OCc2nc(-c3ccncc3)no2)c(Br)c1	-	-	51	-	-	-
CCOC(=O)COn1c(-c2cccc(Cl)c2)nc2ccc([N+](=O)[O-])cc21	-	-	38	-	-	-
N#C/C(=C\c1ccc(N2CCOCC2)cc1)c1ccccc1	-	-	48	-	-	-
COc1cc(NC(=O)CCN2CCOCC2)cc(OC)c1	.	-	-	-	-	-
O=C(CCN1CCN(S(=O)(=O)c2ccc(Cl)cc2)CC1)Nc1ccc(F)cc1	-	-	46	-	-	-
CC(C)(C)c1cc(NCCCn2ccnc2)n2ncc(-c3ccc(Cl)cc3)c2n1	-	-	-	-	-	-
CCOC(=O)CN(C(=O)CNC(=O)c1cccs1)C(C(=O)NC1CCCCC1)c1cccs1 (centres undefined)	-	-	46	-	-	-
C=CCOc1ccc2c(CC)cc(=O)oc2c1C	-	-	72	-	-	-
COc1ccccc1NC(=O)c1ccc(CN2CCOCC2)cc1	-	-	36	-	-	-
